What was measured:
Protease = Protease (Human immunodeficiency virus 1, UniProt Q9YQ12); experiment: Inhibition of HIV1 protease using fluorogenic substrate by continuous fluorometric assay
[1] = test system: Human immunodeficiency virus 1; experiment: Antiviral activity against HIV1 NL4-3 infected in human MT4 cells after 7 days by MTT assay; type: functional, organism-based; details: Human immunodeficiency virus 1, NL4-3, MT4, 168 h
Outline: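 MT-4 human T-lymphoid cells were exposed to HIV-1 NL4-3 (subtype B). IC50 values are the mean of at least two experiments.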

[2] = Selectivity index, ratio of CC50 for human MT4 cells to IC50 for HIV1 NL4-3; type: toxicity; details: read-out: Ratio CC50/IC50
Outline: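 Antiviral IC50 measured in MT-4 human T-lymphoid cells exposed to HIV-1 NL4-3 (subtype B), with values the mean of at least two experiments. CC50 (cytotoxicity) determined in MT-4 cells, given in μM. Index calculated as CC50 divided by IC50.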

MT4 = experiment: (§1) Cytotoxicity against human MT4 cells after 7 days by MTT assay; type: cell-based; details: mt4, 168 h
[3] = as §1; type: cell-based; details: MT4 cells

Sequence of Protease (Q9YQ12 whole entry): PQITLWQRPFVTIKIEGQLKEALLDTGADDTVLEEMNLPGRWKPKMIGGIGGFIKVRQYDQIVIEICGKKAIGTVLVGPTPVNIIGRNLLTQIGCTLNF

SMILES	Ki (Protease) [nM]	IC50 [1] [nM]	selectivity ratio [2]	CC50 (MT4) [nM]	CC50 at 168 h [3] [nM]
COc1ccc(S(=O)(=O)N(CC(C)C)C[C@@H](O)[C@H](Cc2ccccc2)NC(=O)c2ccc3c(c2)[C@@H](NC(=O)OC(C)(C)C)CCS3)cc1	0.38	> 1000	–	–	–
COc1ccc(S(=O)(=O)N(CC(C)C)C[C@@H](O)[C@H](Cc2ccccc2)NC(=O)c2ccc3c(c2)[C@@H](NC(=O)OC(C)(C)C)CC[C@@H]3O)cc1	0.14	254	131	33300	–
CC(C)(C)NC(=O)[C@@H]1C[C@@H]2CCCC[C@@H]2CN1C[C@@H](O)[C@H](Cc1ccccc1)NC(=O)[C@H](CC(N)=O)NC(=O)c1ccc2ccccc2n1	–	15	–	–	–
COc1ccc(S(=O)(=O)N(CC(C)C)C[C@@H](O)[C@H](Cc2ccccc2)NC(=O)c2ccc3c(c2)[C@@H](N)CC[C@@H]3O)cc1	0.06	232	151	35100	–
COc1ccc(S(=O)(=O)N(CC(C)C)C[C@@H](O)[C@H](Cc2ccccc2)NC(=O)c2ccc3c(c2)[C@@H](N)CCS3(=O)=O)cc1	15.8	> 1000	–	–	–
COc1ccc(S(=O)(=O)N(CC(C)C)C[C@@H](O)[C@H](Cc2ccccc2)NC(=O)c2ccc3c(c2)[C@H](NC(=O)OC(C)(C)C)CCS3)cc1	26.7	> 1000	–	–	–
COc1ccc(S(=O)(=O)N(CC(C)C)C[C@@H](O)[C@H](Cc2ccccc2)NC(=O)c2ccc3c(c2)[C@@H](NC(=O)OC(C)(C)C)CCS3(=O)=O)cc1	0.008	47	> 2130	–	> 100000
COc1ccc(S(=O)(=O)N(CC(C)C)C[C@@H](O)[C@H](Cc2ccccc2)NC(=O)c2ccc3c(c2)[C@H](N)CCS3(=O)=O)cc1	18	> 1000	–	–	–
COc1ccc(S(=O)(=O)N(CC(C)C)C[C@@H](O)[C@H](Cc2ccccc2)NC(=O)c2ccc3c(c2)[C@H](NC(=O)OC(C)(C)C)CCS3(=O)=O)cc1	0.1	476	> 210	–	> 100000
COc1ccc(S(=O)(=O)N(CC(C)C)C[C@@H](O)[C@H](Cc2ccccc2)NC(=O)c2ccc3c(c2)[C@@H](NC(=O)OC(C)(C)C)CC[C@H]3O)cc1	0.3	> 1000	–	–	–
COc1ccc(S(=O)(=O)N(CC(C)C)C[C@@H](O)[C@H](Cc2ccccc2)NC(=O)c2ccc3c(c2)[C@H](NC(=O)OC(C)(C)C)CC[C@@H]3O)cc1	1.63	> 1000	–	–	–
COc1ccc(S(=O)(=O)N(CC(C)C)C[C@@H](O)[C@H](Cc2ccccc2)NC(=O)c2ccc3c(c2)[C@@H](N)CC[C@H]3O)cc1	17	> 1000	–	–	–
COc1ccc(S(=O)(=O)N(CC(C)C)C[C@@H](O)[C@H](Cc2ccccc2)NC(=O)c2ccc3c(c2)[C@H](N)CC[C@@H]3O)cc1	1.1	> 1000	–	–	–
